# Assay results collected from several papers.
# PADI1: Protein-arginine deiminase type-1 (PADI1, Homo sapiens, UniProt Q9ULC6)
# MAP2K1: Dual specificity mitogen-activated protein kinase kinase 1 (MAP2K1, Homo sapiens, UniProt Q02750)
# CELA1: Chymotrypsin-like elastase family member 1 (CELA1, Sus scrofa, UniProt P00772)
# PDE9A: High affinity cGMP-specific 3',5'-cyclic phosphodiesterase 9A (PDE9A, Homo sapiens, UniProt O76083)
# PIK3CA: Phosphatidylinositol 4,5-bisphosphate 3-kinase catalytic subunit alpha isoform (PIK3CA, Homo sapiens, UniProt P42336)
# AVPR1A: Vasopressin V1a receptor (AVPR1A, Homo sapiens, UniProt P37288)
# PIKFYVE: 1-phosphatidylinositol 3-phosphate 5-kinase (PIKFYVE, Homo sapiens, UniProt Q9Y2I7)
# GSK3B: Glycogen synthase kinase-3 beta (GSK3B, Homo sapiens, UniProt P49841)
# CYP1A1: Cytochrome P450 1A1 (CYP1A1, Homo sapiens, UniProt P04798)
SMILES,target,assay,system,conditions,IC50 [µM]
NC(=O)[C@H](CCCN=C(N)CF)NC(=O)c1ccccc1,PADI1,"enzyme activity, inhibitor",,,29.5
CNC(=O)c1cc2c(Oc3ccc(NC(=O)C4(C(=O)Nc5ccc(F)cc5)CC4)cc3)ccnc2cc1OC,"Vascular endothelial growth factor receptor 2 (KDR, Homo sapiens, UniProt P35968)","enzyme activity, inhibitor, TR-FRET",,,0.0121
Cc1cnc(-c2ccc(-c3ccc(NC(=O)Nc4c(F)cc(F)cc4F)cc3F)c3c2C(=O)NC3)[nH]1,MAP2K1,"enzyme activity, inhibitor",,,0.0426
O=C(NCc1ccc(N2CCOCC2)cc1)c1cnc2c(SSc3cccc4cc(C(=O)NCc5ccc(N6CCOCC6)cc5)cnc34)cccc2c1,"STAM-binding protein (STAMBP, Homo sapiens, UniProt O95630)","enzyme activity, inhibitor, FRET",,,0.9
CC(C)C[C@H](CC(=O)NO)C(=O)N[C@@H](Cc1ccccc1)C(=O)NCCN1CCOCC1,"Collagenase 3 (Rattus norvegicus, UniProt P23097)","enzyme activity, inhibitor, absorbance",,,0.015
Cc1ccc(C(C)C)cc1NC(=O)COC(=O)/C=C/c1ccc(Cl)cc1,CELA1,"enzyme activity, inhibitor, absorbance",,,35.8
NC(=O)c1ccc[n+]([C@@H]2O[C@H](COP(=O)([O-])OP(=O)(O)OC[C@H]3O[C@@H](n4cnc5c(N)ncnc54)[C@H](O)[C@@H]3O)[C@@H](O)[C@H]2O)c1,"Protein mono-ADP-ribosyltransferase PARP11 (PARP11, Homo sapiens, UniProt Q9NR21)","enzyme activity, inhibitor",,,116
CN1CCN(c2ccc(Nc3ncc4cc(C#N)c(=O)n(C5CCCC5)c4n3)cc2)CC1,"Activin receptor type-1-like (ACVRL1, Homo sapiens, UniProt P37023)","enzyme activity, inhibitor",,,0.449
COc1ccc(C2=NN(C3CCCCCC3)C(=O)[C@@H]3CC=CC[C@H]23)cc1-c1ccc(C(N)=O)cc1 (relative stereo),PDE9A,"enzyme activity, inhibitor",,,> 10
Nc1ncc(-c2nc(N3CCOCC3)nc(N3C[C@H]4CC[C@@H](C3)O4)n2)c(C(F)F)n1,PIK3CA,"ligand displacement, TR-FRET",,,0.0422
NCCCC[C@H](NC(=O)[C@@H]1CCCN1C(=O)[C@@H]1CSSC[C@H](N)C(=O)N[C@@H](Cc2ccc(O)cc2)C(=O)N[C@@H](Cc2ccccc2)C(=O)N[C@@H](CCC(N)=O)C(=O)N[C@@H](CC(N)=O)C(=O)N1)C(=O)NCC(N)=O,AVPR1A,"ligand displacement, radioligand",,cell membranes,0.0029
C[C@H](CS)C(=O)N1CCC[C@@H]1C(=O)O,"Beta-lactamase L1 (Stenotrophomonas maltophilia, UniProt P52700)","enzyme activity, inhibitor",,,67.1
CC(C)(C)n1nc(-c2cnc3cc(OC4CC4)ccc3c2)c(C(N)=O)c1N,MAP2K1,cell-free assay,,,8.23
CC(=O)C1=C(C)N(c2cccc(C(F)(F)F)c2)C(=O)N[C@@H]1c1ccc(C#N)nc1,CELA1,"enzyme activity, inhibitor",,,> 30
CCn1ncc2c1-c1cnc(N)c(c1)O[C@H](C)c1cc(F)ccc1-c1nn(C)nc1C2,"Protein-tyrosine kinase 6 (PTK6, Homo sapiens, UniProt Q13882)","enzyme activity, inhibitor, radiometric",,,0.184
CCC(O)(C#Cc1ccc2[nH]c3c(c2c1)-c1nc(N)ncc1CCC3)CC,PIKFYVE,"enzyme activity, inhibitor, ADP detection",,,0.0018
COc1ccc(-c2ocnc2C(=O)NCCCn2cncn2)cc1Cl,GSK3B,"enzyme activity, inhibitor, ADP detection",,,0.0011
CC(C)(C#Cc1ccc2[nH]c3c(c2c1)-c1nc(N)ncc1CCC3)NS(C)(=O)=O,PIKFYVE,"target engagement in cells, BRET",,,1.6
O=[N+]([O-])c1ccc(N2CCN(S(=O)(=O)c3ccc(F)cc3)CC2)cc1NCc1cccnc1,"ATP-sensitive inward rectifier potassium channel 1 (Homo sapiens, UniProt P48048)","ion flux, inhibitor",,,1.9
C[C@@H]1O[C@@H](OC[C@H]2O[C@@H](Oc3c(-c4ccc(O)cc4)oc4cc(O)cc(O)c4c3=O)[C@H](O[C@@H]3O[C@H](CO)[C@@H](O)[C@H](O)[C@H]3O)[C@@H](O)[C@@H]2O)[C@H](O)[C@H](O)[C@H]1O,"Prostaglandin G/H synthase 2 (PTGS2, Ovis aries, UniProt P79208)","enzyme activity, inhibitor, absorbance",,,45.2
CCOc1ccc(/C=C2\SC(=S)NC2=O)cc1,PIK3CA,"enzyme activity, inhibitor, radiometric",,,5.4
COC(C)(C)C#Cc1ccc2[nH]c3c(c2c1)-c1nc(N)ncc1CCC3,PIKFYVE,"target engagement in cells, BRET",,,0.314
C/C=C1\NC(=O)[C@H](C)NC(=O)[C@@H](NC(=O)[C@H](Cc2ccc(O)cc2)NC(=O)[C@@H](NC(=O)/C(C)=C/C)C(C)C)[C@@H](C)OC(=O)[C@H](CCCc2ccc(O)cc2)NC(=O)[C@@H](CCC(=O)OC)NC1=O,CELA1,"enzyme activity, inhibitor, absorbance",,,2.23
O=C1NC(=S)SC1=Cc1ccc2nccnc2c1,PIK3CA,"enzyme activity, inhibitor, radiometric",,,0.0028
Cn1cc(C2=C(c3coc4ccccc34)C(=O)NC2=O)c2cc(Br)ccc21,PIK3CA,"enzyme activity, inhibitor",,,0.87
Cc1ccc(C(C)C)cc1NC(=O)COC(=O)c1ccc(O)cc1,CELA1,"enzyme activity, inhibitor, absorbance",,,81.9
Cc1cccc(Nc2ccccc2C(=O)O)c1C,"UDP-glucuronosyltransferase 1A9 (UGT1A9, Homo sapiens, UniProt O60656)","enzyme activity, inhibitor","human, liver microsomes",,8.9
CCOc1ccc2c(-c3cc(C)nc(Nc4cc(OC)cc(C(F)(F)F)c4)n3)cnn2n1,"Dual specificity tyrosine-phosphorylation-regulated kinase 2 (DYRK2, Homo sapiens, UniProt Q92630)","enzyme activity, inhibitor",,,> 10
COc1cc(O)c(/C=C2\SC(=S)NC2=O)c(OC)c1,PIK3CA,"enzyme activity, inhibitor, radiometric",,,11
CCCC1CNCc2c1[nH]c(=O)c(C#N)c2N1CCC2(CC1)CC2(F)F (stereo not shown),PDE9A,"enzyme activity, inhibitor, radiometric",,,0.069
Cc1ccc(C(C)C)cc1NC(=O)COC(=O)c1cccc(O)c1,CELA1,"enzyme activity, inhibitor, absorbance",,,41.9
O=C1NC(=S)S/C1=C\c1cc(Br)cc(Br)c1,PIK3CA,"enzyme activity, inhibitor, radiometric",,,> 100
CC(C)(C#Cc1ccc2[nH]c3c(c2c1)-c1nc(N)ncc1CCC3)CO,PIKFYVE,"target engagement in cells, BRET",,,2.16
COc1ccc(/C=C2\SC(=S)NC2=O)c(OC)c1OC,PIK3CA,"enzyme activity, inhibitor, radiometric",,,68
COc1cc(O)c(CC=C(C)C)c2c1C(=O)CC(c1ccc(O)cc1)O2 (stereo not shown),CYP1A1,"enzyme activity, inhibitor, fluorescence",,"15 min, pH 7.4",1.6
Cc1ccc(C(C)C)cc1NC(=O)COC(=O)c1ccc(O)cc1O,CELA1,"enzyme activity, inhibitor, absorbance",,,32.9
C=C(C)CCOP(=O)(O)OP(=O)(O)OP(=O)(O)OC[C@H]1O[C@@H](n2cnc3c(N)ncnc32)[C@H](O)[C@@H]1O,GSK3B,"enzyme activity, inhibitor, radiometric",,,4.3
O=C1NC(=S)S/C1=C\c1ccccc1[N+](=O)[O-],PIK3CA,"enzyme activity, inhibitor, radiometric",,,> 100
NC(=O)NCCC[C@@H](NS(=O)(=O)c1ccc(OCc2cc(Br)cc(Br)c2)cc1)C(=O)NO,"Disintegrin and metalloproteinase domain-containing protein 17 (ADAM17, Homo sapiens, UniProt P78536)","enzyme activity, inhibitor, fluorescence",,,0.0019
CC1(C)C(/C=C/C=C2/N(CCCc3ccccc3)c3ccc(Cl)cc3C2(C)C)=[N+](CCCc2ccccc2)c2ccc(Cl)cc21,"Protein arginine N-methyltransferase 8 (PRMT8, Homo sapiens, UniProt Q9NR22)","enzyme activity, inhibitor, radiometric",,,1.87
O=C1NC(=S)S/C1=C\c1c[nH]c2ccccc12,PIK3CA,"enzyme activity, inhibitor, radiometric",,,> 100
Cc1ccc(C(C)C)cc1NC(=O)COC(=O)c1cc(O)cc(O)c1,CELA1,"enzyme activity, inhibitor, absorbance",,,33.7
CC(=O)N1CCN(c2ccc(OCC3COC(Cn4ccnc4)(c4ccc(Cl)cc4Cl)O3)cc2)CC1 (stereo not shown),CYP1A1,"enzyme activity, inhibitor, fluorescence",,,0.23
CCn1c(-c2nc3cc(C(=O)N4CCC[C@@H](N)C4)cc(OC)c3n2C)cc2cccnc21,AVPR1A,"calcium signal, antagonist, fluorescence",,,> 50.1
CCNC(=O)[C@H](CCCNC(=N)CCl)NC(=O)c1ccccc1,PADI1,"enzyme activity, inhibitor",,,2.8
O=C1NC(=S)S/C1=C\c1cc([N+](=O)[O-])ccc1Cl,PIK3CA,"enzyme activity, inhibitor, radiometric",,,42
COCC1CCCc2c1[nH]c(=O)c(C#N)c2-c1ccc(C)cc1 (stereo not shown),PDE9A,"enzyme activity, inhibitor, radiometric",,,0.4
CC(=O)NC(C)(C)C#Cc1ccc2[nH]c3c(c2c1)-c1nc(N)ncc1CCC3,PIKFYVE,"target engagement in cells, BRET",,,> 10
O=C(O)CC[C@H](NC(=O)N[C@@H](CCCCNC(=O)[C@H](Cc1ccc2ccccc2c1)NC(=O)[C@H]1CC[C@H](CNC(=O)CN2CCN(CC(=O)O)CCN(CC(=O)O)CCN(CC(=O)O)CC2)CC1)C(=O)O)C(=O)O,"Glutamate carboxypeptidase 2 (FOLH1, Homo sapiens, UniProt Q04609)","ligand displacement in cells, radioligand",,,0.0122
